Data: ChEMBL document CHEMBL4402576, “Discovery and Development of Small-Molecule Inhibitors of Glycogen Synthase” (J Med Chem, 2020)
Active and inactive are the calls of the source. The rule behind the calls is not given here.

How the values were obtained:
Homo sapiens [1] = species: Homo sapiens; test: Inhibition of C-terminal 6His-tagged human GYS1 delta634S8,11N mutant assessed as enzyme activity at 300 uM using UDPG as substrate in presence of 0.4 mM G-6-P by 14C-glucose incorporation assay relative to control; parameters: scale not given: the % may be the effect or the level left
Saccharomyces cerevisiae [2] = test: Inhibition of recombinant His-tagged yeast GYS2P expressed in Escherichia coli BL21(DE3) cells assessed as enzyme activity at 300 uM using UDPG as substrate in presence of G-6-P by 14C-glucose incorporation assay relative to control; parameters: scale not given: the % may be the effect or the level left
[3] = target: T1, Glycogen [starch] synthase, muscle (Homo sapiens) (UniProt P13807); test: Inhibition of C-terminal 6His-tagged wild type human GYS1 assessed as enzyme activity at 300 uM using UDPG as substrate in presence of 1 mM G-6-P by 14C-glucose incorporation assay relative to control; parameters: scale not given: the % may be the effect or the level left
T1 sequence (whole entry): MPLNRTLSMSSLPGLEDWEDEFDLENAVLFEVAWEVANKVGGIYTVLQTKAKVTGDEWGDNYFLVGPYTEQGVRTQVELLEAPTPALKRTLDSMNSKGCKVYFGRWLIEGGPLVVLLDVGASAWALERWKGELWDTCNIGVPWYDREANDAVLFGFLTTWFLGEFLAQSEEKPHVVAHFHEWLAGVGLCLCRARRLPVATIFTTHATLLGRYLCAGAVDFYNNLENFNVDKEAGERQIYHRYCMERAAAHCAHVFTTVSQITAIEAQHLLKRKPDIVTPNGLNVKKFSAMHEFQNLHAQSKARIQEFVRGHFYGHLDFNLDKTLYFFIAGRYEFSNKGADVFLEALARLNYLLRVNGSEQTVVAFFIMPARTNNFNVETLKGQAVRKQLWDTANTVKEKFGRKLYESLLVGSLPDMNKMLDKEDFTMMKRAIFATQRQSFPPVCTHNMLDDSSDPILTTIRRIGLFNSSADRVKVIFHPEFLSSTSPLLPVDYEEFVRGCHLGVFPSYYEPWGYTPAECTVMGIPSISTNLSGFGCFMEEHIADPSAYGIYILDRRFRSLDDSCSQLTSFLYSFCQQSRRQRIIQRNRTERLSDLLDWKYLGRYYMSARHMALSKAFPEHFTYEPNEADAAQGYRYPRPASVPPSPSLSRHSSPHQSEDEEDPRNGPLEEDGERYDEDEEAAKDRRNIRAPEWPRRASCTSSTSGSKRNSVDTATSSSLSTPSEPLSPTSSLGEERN

[4] = target: T1, Glycogen [starch] synthase, muscle (Homo sapiens); test: Inhibition of C-terminal 6His-tagged wild type human GYS1 assessed as enzyme activity at 20 uM using UDPG as substrate in presence of 1 mM G-6-P by 14C-glucose incorporation assay relative to control; parameters: scale not given: the % may be the effect or the level left
[5] = target: T2, Glycogen [starch] synthase, muscle (Homo sapiens, UniProt P13807); test: Inhibition of C-terminal 6His-tagged wild type human GYS1 using UDPG as substrate in presence of 1 mM G-6-P by 14C-glucose incorporation assay
T2 sequence (P13807 whole entry): T1 sequence (whole entry)
In short: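 Full-length wild-type hGYS1 with C-terminal 6×His tag in place of the intein-chitin binding domain, Ni-NTA purified. Glucose transfer from UDP-[14C]glucose into glycogen with 0.2 mM UDPG and 1 mM G6P. Controls contained 2% (v/v) DMSO. IC50 was fitted by four-parameter logistic. Values are mean ± SEM of at least three independent experiments in duplicate.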

Saccharomyces cerevisiae [6] = test: Inhibition of recombinant His-tagged yeast GYS2P expressed in Escherichia coli BL21(DE3) cells assessed as enzyme activity at 20 uM using UDPG as substrate in presence of G-6-P by 14C-glucose incorporation assay relative to control; parameters: scale not given: the % may be the effect or the level left
Homo sapiens [7] = species: Homo sapiens; test: Inhibition of C-terminal 6His-tagged human GYS1 delta634S8,11N mutant assessed as enzyme activity at 20 uM using UDPG as substrate in presence of 0.4 mM G-6-P by 14C-glucose incorporation assay relative to control; parameters: scale not given: the % may be the effect or the level left
[8] = target: T1, Glycogen [starch] synthase, muscle (Homo sapiens); test: Inhibition of glycogen synthase in human HEK293 cell lysates overexpressing mouse PTG at 100 uM using 0.2 mM UDPG as substrate in presence of 1 mM G-6-P by 14C-glucose incorporation assay relative to control; type: subcellular; details: Lysate
In short: (§1)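 Lysates came from HEK293 cells stably expressing PTG (5.5 mM glucose αMEM, 10% FBS, hygromycin) or from Rat-1 cells (25 mM glucose DMEM, 10% FBS), grown 3–4 days to confluency. Cells were lysed by freezing, scraping and sonication in Tris/EDTA/EGTA/NaF buffer with protease inhibitors and Triton. Assays used 0.15 mg/mL (HEK293-PTG) or 0.75 mg/mL (Rat-1) lysate in 50 mM Tris-HCl pH 7.8 with 6.7 mg/ml glycogen and 2% DMSO. Read-out was [14C]glucose incorporation relative to DMSO control, in triplicate.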

[9] = target: T3, Glycogen [starch] synthase, muscle (Rattus norvegicus) (UniProt A2RRU1); test: Inhibition of glycogen synthase in rat-1 fibroblast cell lysates at 100 uM using 0.2 mM UDPG as substrate in presence of 1 mM G-6-P by 14C-glucose incorporation assay relative to control; type: subcellular; details: Lysate; in short: as §1
T3 sequence (whole entry): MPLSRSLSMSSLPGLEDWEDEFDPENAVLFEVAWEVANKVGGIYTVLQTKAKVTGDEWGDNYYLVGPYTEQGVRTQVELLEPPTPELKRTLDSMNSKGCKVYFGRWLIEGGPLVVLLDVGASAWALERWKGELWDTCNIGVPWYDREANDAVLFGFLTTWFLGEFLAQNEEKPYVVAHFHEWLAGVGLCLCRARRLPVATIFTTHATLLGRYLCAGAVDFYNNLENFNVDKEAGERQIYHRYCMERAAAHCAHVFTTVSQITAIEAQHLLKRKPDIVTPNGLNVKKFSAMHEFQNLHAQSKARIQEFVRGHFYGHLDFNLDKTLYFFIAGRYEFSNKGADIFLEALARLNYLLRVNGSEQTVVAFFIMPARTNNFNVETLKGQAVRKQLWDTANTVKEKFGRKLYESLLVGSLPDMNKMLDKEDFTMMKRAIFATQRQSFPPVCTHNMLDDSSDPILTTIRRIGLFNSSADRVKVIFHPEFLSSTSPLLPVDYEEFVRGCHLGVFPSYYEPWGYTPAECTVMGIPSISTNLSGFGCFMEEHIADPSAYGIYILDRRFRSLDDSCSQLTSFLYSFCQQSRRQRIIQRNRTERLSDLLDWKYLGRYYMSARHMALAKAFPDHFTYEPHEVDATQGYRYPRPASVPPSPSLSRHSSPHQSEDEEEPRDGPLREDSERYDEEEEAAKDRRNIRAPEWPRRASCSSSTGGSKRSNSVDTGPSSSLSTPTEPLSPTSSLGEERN

[10] = Competitive inhibition of recombinant His-tagged yeast GYS2P expressed in Escherichia coli BL21(DE3) cells using UDPG as substrate in presence of G-6-P by 14C-glucose incorporation based Michaelis-Menton plot analysis; parameters: species or system Saccharomyces cerevisiae
In short: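 Ni-NTA then Q-Sepharose purified enzyme (5 μg/ml) assayed by radiolabelled glucose transfer from UDPG into glycogen. UDPG varied 0.2–8 mM with 7.2 mM G6P, covaried against fixed inhibitor levels, 2% (v/v) DMSO throughout. Data fitted to competitive, non-competitive and uncompetitive models, chosen by goodness-of-fit and residuals. Ki given as mean ± SEM of three independent experiments in duplicate.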

[11] = target: T1, Glycogen [starch] synthase, muscle (Homo sapiens); test: Inhibition of glycogen synthase in human HEK293 cell lysates overexpressing mouse PTG at 100 uM using 0.2 mM UDPG as substrate in presence of 1 mM G-6-P by 14C-glucose incorporation assay; type: subcellular; details: Lysate; in short: as §1
[12] = target: T3, Glycogen [starch] synthase, muscle (Rattus norvegicus); test: Inhibition of glycogen synthase in rat-1 fibroblast cell lysates at 100 uM using 0.2 mM UDPG as substrate in presence of 1 mM G-6-P by 14C-glucose incorporation assay; type: subcellular; details: Lysate; in short: as §1

Row | Compound | Activity (Homo sapiens [1]) | Activity [3] | Activity [4] | IC50 [5] | Activity (Homo sapiens [7]) | Activity (Saccharomyces cerevisiae [2]) | Activity (Saccharomyces cerevisiae [6]) | also measured
1 | COc1ccc(-c2ccc(CCC(=O)O)n2-c2ccc(O)cc2)cc1 | 50.6% | 84% | – | – | – | 34.5% | – | –
2 | Oc1ccc(-c2c(-c3ccccc3)ncn2CCc2c[nH]cn2)cc1 | 56.6% | 93.4% | – | – | – | 66.6% | – | –
3 | Oc1ccc(-n2c(-c3ccccc3)ccc2-c2ccccc2)cc1 | > 95% | > 95% | – | – | – | 86% | – | –
4 | Oc1ccc(-c2c(-c3cc(F)c(O)cc3O)n[nH]c2C(F)(F)F)cc1 | – | – | 78.4% | 72.4 µM | 74.2% | – | 65.2% | –
5 | O=[N+]([O-])c1ccc(-c2c(-c3ccc(O)cc3O)n[nH]c2C(F)(F)F)cc1 | – | – | 89.2% | – | 92.7% | – | 82.3% | –
6 | NC(=O)c1ccc(-n2c(CCC(=O)O)ccc2-c2ccccc2)cc1 | 40.6% | 78.7% | – | – | – | 49.3% | – | –
7 | Cc1[nH]nc(-c2ccc(O)c(O)c2O)c1-c1ccc(F)cc1 | – | – | 94% | – | 89% | – | > 95% | –
8 | Cc1ccc(-c2ccccc2)n1-c1ccc(O)cc1 | 84.3% | > 95% | – | – | – | 79.7% | – | –
9 | Oc1ccc(-c2n[nH]c(C(F)(F)F)c2-c2ccc(Cl)c(Cl)c2)c(O)c1O | – | – | 12.2% | 13.7 µM | 5.28% | – | 47.4% | –
10 | CN1CCCC1CCn1cnc(-c2ccccc2)c1-c1ccncc1 (stereo unspecified) | 93.3% | > 95% | – | – | – | > 95% | – | –
11 | Oc1ccc(-c2n[nH]cc2-c2ccc(Cl)c(Cl)c2)c(O)c1O | – | – | 52.5% | 19.5 µM | – | – | – | –
12 | O=c1ccn([C@@H]2O[C@H](COP(=O)(O)OP(=O)(O)O)[C@@H](O)[C@H]2O)c(=O)[nH]1 [URIDINE_DIPHOSPHATE] | – | – | – | – | – | – | – | Ki [10]: 350 µM
13 | Oc1ccc(-c2n[nH]cc2-c2ccccc2)c(O)c1O | – | – | 84.7% | – | 25.2% | – | > 95% | –
14 | Cc1[nH]nc(-c2ccc(O)c(O)c2O)c1-c1ccc(Cl)c(Cl)c1 | – | – | 84.7% | – | 81.7% | – | > 95% | –
15 | Cc1[nH]nc(-c2ccc(O)c(O)c2O)c1-c1ccc(Cl)cc1 | 6.47% | 4.34% | 91.8% | 52.9 µM | > 95% | 3.52% | > 95% | –
16 | Oc1ccc(-c2n[nH]c(C(F)(F)F)c2-c2ccc(F)cc2)c(O)c1O | – | – | 47.8% | 14.1 µM | 11.7% | – | 45.7% | inhibition [8]: > 30%; inhibition [9]: > 30%
17 | Oc1ccc(-c2n[nH]c(C(F)(F)F)c2-c2ccc(OC(F)(F)F)cc2)c(O)c1O | – | – | 81.4% | – | 40.3% | – | 91.6% | –

Now from value to compound, other results behind:

Row | Activity (Homo sapiens [1]) | Activity [3] | Activity [4] | IC50 [5] | Activity (Homo sapiens [7]) | Compound | Activity (Saccharomyces cerevisiae [2]) | Activity (Saccharomyces cerevisiae [6]) | also measured
18 | – | – | 42% | 10.1 µM | 8.14% | N#Cc1ccc(-c2c(-c3ccc(O)c(O)c3O)n[nH]c2C(F)(F)F)cc1 | – | 51.2% | –
19 | – | – | > 95% | – | 87.9% | Oc1ccc(-c2n[nH]c(C(F)(F)F)c2-c2ccc(Cl)cc2)c(O)c1 | – | > 95% | –
20 | 72.1% | 87.5% | – | – | – | O=C(O)CCc1ccc(-c2ccccc2)n1-c1ccc(F)cc1 | 84.7% | – | –
21 | – | – | 80.1% | – | > 95% | COC(=O)c1ccc(-c2c(-c3ccc(O)c(O)c3O)n[nH]c2C)cc1 | – | 90.6% | –
22 | – | – | 66.8% | 34 µM | 85% | O=[N+]([O-])c1ccc(-c2c[nH]nc2-c2ccc(O)c(O)c2O)cc1 | – | 78.4% | –
23 | > 95% | > 95% | – | – | – | Oc1ccc(-c2c(-c3ccccc3)ncn2CCCn2ccnc2)cc1 | 94.8% | – | –
24 | – | – | 1.43% | 6.54 µM | 10.5% | O=[N+]([O-])c1ccc(-c2c(-c3ccc(O)c(O)c3O)n[nH]c2C(F)(F)F)cc1 | – | 18.8% | inhibition [8]: > 30%; inhibition [9]: > 30%
25 | 94.4% | > 95% | – | – | – | c1ccc(-c2ncn(CCc3c[nH]cn3)c2-c2ccncc2)cc1 | 72.7% | – | –
26 | – | – | 22.6% | 9.82 µM | 23% | Oc1ccc(-c2c[nH]nc2-c2ccc(O)c(O)c2O)cc1 | – | 6.21% | –
27 | – | – | 47.2% | 16.4 µM | 5.68% | Oc1ccc(-c2n[nH]c(C(F)(F)F)c2-c2ccccc2)c(O)c1O | – | 51.8% | –
28 | 40.1% | 58.9% | – | 384 µM | – | O=C(O)CCc1ccc(-c2ccccc2)n1-c1ccc(O)cc1 | 40.1% | – | inhibition [11]: inactive; inhibition [12]: inactive
29 | – | – | 47.5% | 19.8 µM | 11.8% | Oc1ccc(-c2n[nH]c(C(F)(F)F)c2-c2ccc(Cl)cc2)c(O)c1O | – | 51.5% | inhibition [8]: > 30%; inhibition [9]: > 30%
